Test results taken from ChEMBL document CHEMBL4145587, “Peniisocoumarins A-J: Isocoumarins from Penicillium commune QQF-3, an Endophytic Fungus of the Mangrove Plant Kandelia candel” (J Nat Prod, 2018).
Active and inactive are the calls of the source. No cut-off for these calls is given here.

Tests used:
[1] = Inhibition of Saccharomyces cerevisiae alpha-glucosidase using p-nitrophenyl-glycoside as substrate incubated for 20 mins followed by substrate addition measured immediately
How it was run: (§1)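 Yeast α-glucosidase from S. cerevisiae, from an enzyme stock of 2.0 units/mL, in 0.01 M potassium phosphate buffer at pH 7.0. Sample in DMSO was preincubated with enzyme for 20 min at 37 °C. p-Nitrophenyl glycoside (3 mg/mL stock) was then added and A410 read immediately at 37 °C. Inhibition % = (B−S)/B×100, with B as the DMSO blank. Screened at 200 μM; compounds above 45% inhibition went on to IC50. Triplicates.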

[2] = target: T1, Phosphotyrosine protein phosphatase (Mycobacterium tuberculosis) (UniProt A0A045ISB3); experiment: Inhibition of Mycobacterium tuberculosis H37Ra PTPB expressed in Escherichia coli BL21 (DE3) at 50 uM using p-nitrophenyl phosphate as substrate preincubated for 10 mins followed by substrate addition measured for 5 mins by spectrophotometric analysis
T1 sequence (whole entry): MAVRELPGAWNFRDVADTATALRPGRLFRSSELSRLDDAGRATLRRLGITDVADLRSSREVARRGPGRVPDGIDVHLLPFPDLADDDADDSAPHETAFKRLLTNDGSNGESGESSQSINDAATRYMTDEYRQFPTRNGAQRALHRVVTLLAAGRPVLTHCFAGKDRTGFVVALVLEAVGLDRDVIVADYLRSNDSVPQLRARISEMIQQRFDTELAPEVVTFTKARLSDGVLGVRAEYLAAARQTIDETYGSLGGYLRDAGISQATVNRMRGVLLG
How it was run: (§2)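 Triplicate wells; reaction buffer 50 mM Tris/100 mM NaCl, pH 7.0; p-nitrophenyl phosphate as substrate; oleanolic acid as positive control. Full details on enzyme overexpression, purification and assay are given in an earlier report.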

A549 = experiment: Cytotoxicity against human A549 cells by MTT assay; type: functional, cell-based
How it was run: (§3)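 MTT read-out in human cell lines A549, HepG2, HeLa, MCF-7 and HEK293T. Compounds were tested at 100 μM. Other details follow a prior report.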

MCF7 = experiment: Cytotoxicity against human MCF7 cells by MTT assay; type: functional, cell-based; how it was run: as §3
Saccharomyces cerevisiae = experiment: Inhibition of Saccharomyces cerevisiae alpha-glucosidase at 200 uM using p-nitrophenyl-glycoside as substrate incubated for 20 mins followed by substrate addition measured immediately relative to control; how it was run: as §1
HEK-293T = experiment: Cytotoxicity against human HEK293T cells by MTT assay; type: functional, cell-based; how it was run: as §3
HepG2 = experiment: Cytotoxicity against human HepG2 cells by MTT assay; type: functional, cell-based; how it was run: as §3
HeLa = experiment: Cytotoxicity against human HeLa cells by MTT assay; type: functional, cell-based; how it was run: as §3
[3] = target: T2, Phosphotyrosine protein phosphatase (Mycobacterium tuberculosis, UniProt A0A045ISB3); experiment: Inhibition of Mycobacterium tuberculosis H37Ra PTPB expressed in Escherichia coli BL21 (DE3) using p-nitrophenyl phosphate as substrate preincubated for 10 mins followed by substrate addition measured for 5 mins by spectrophotometric analysis; how it was run: as §2
T2 sequence (A0A045ISB3 whole entry): T1 sequence (whole entry)

Structure (SMILES) | IC50 [1] [µM] | inhibition [2] | Activity (A549) | Activity (MCF7) | inhibition (Saccharomyces cerevisiae) [%] | Activity (HEK-293T) | Activity (HepG2) | Activity (HeLa) | IC50 [3] [µM]
COc1cc(O)c2c(=O)oc(C[C@@H](Cl)CO)cc2c1O | 110 | inactive | inactive | inactive | 66 | inactive | inactive | inactive | 
COc1cc(O)c2c(=O)oc(C[C@@H]3O[C@@H]3C(C)=O)cc2c1 | 38.1 | inactive | inactive | inactive | 95 | inactive | inactive | inactive | 
C[C@H](O)Cc1cc2c(O)c(O)cc(O)c2c(=O)o1 | 40.5 |  | inactive | inactive | 91 | inactive | inactive | inactive | 20.7
COc1cc(O)c2c(=O)oc(C[C@@H](O)CO)cc2c1 |  | inactive | inactive | inactive | 43 | inactive | inactive | inactive | 
C[C@H]1O[C@H](O[C@H]2[C@H](O)[C@@H](O)[C@@H](O[C@H]3[C@H](O)[C@@H](O)C(O)O[C@@H]3CO)O[C@@H]2CO)[C@H](O)[C@@H](O)[C@@H]1N[C@H]1C=C(CO)[C@@H](O)[C@H](O)[C@H]1O (stereo partly specified) [ACARBOSE] | 478 |  |  |  | 19 |  |  |  | 
CC1(C)CC[C@]2(C(=O)O)CC[C@]3(C)C(=CC[C@@H]4[C@@]5(C)CC[C@H](O)C(C)(C)[C@@H]5CC[C@]43C)[C@@H]2C1 [OLEANOLIC_ACID] |  |  |  |  |  |  |  |  | 22.1
COc1cc(O)c2c(=O)oc(C[C@@H](O)CC(C)=O)cc2c1 |  | inactive | inactive | inactive | 38 | inactive | inactive | inactive | 
COc1cc(O)c2c(=O)oc(C[C@@H](O)C(Cl)Cl)cc2c1O | 45.1 | inactive | inactive | inactive | 91 | inactive | inactive | inactive | 
COc1cc(O)c2c(=O)oc(C[C@@H](O)C(Cl)Cl)cc2c1 | 102 | inactive | inactive | inactive | 69 | inactive | inactive | inactive | 
COC(=O)[C@@H]1[C@H](C(=O)OC)[C@@H](c2cc3cc(OC)cc(O)c3c(=O)o2)[C@H]1c1cc2cc(OC)cc(O)c2c(=O)o1 |  | inactive | inactive | inactive | 18 | inactive | inactive | inactive | 
COc1cc(O)c2c(=O)oc(C[C@@H](O)CO)cc2c1O | 78.1 | inactive | inactive | inactive | 83 | inactive | inactive | inactive | 
COC(=O)[C@@H]1[C@H](C(=O)OC)[C@H](c2cc3cc(OC)cc(O)c3c(=O)o2)[C@@H]1c1cc2cc(OC)cc(O)c2c(=O)o1 |  | inactive | inactive | inactive | 23 | inactive | inactive | inactive | 
COc1cc(O)c2c(=O)oc(C[C@H](C)O)cc2c1 |  | inactive | inactive | inactive | 33 | inactive | inactive | inactive | 
COc1cc(O)c2c(=O)oc(C[C@@H](O)CCl)cc2c1 |  | inactive | inactive | inactive | 41 | inactive | inactive | inactive | 
COc1cc(O)c2c(=O)oc(C[C@@H](Cl)CO)cc2c1 | 158 | inactive | inactive | inactive | 58 | inactive | inactive | inactive | 
